Screening data as filed in PubChem BioAssay.
miR122 inh = blocks miR-122 activity in Huh7 sensor cells. Huh7 miR-122 Renilla luciferase sensor, 48 h; neutral wells = 0, positive control = 100. activation (reporter increase), % at 12.5 µM. 0.3% of 340,000 active;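 active means mean replicate activation score at least 90 and every replicate individually at or above 90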;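 further: higher luciferase means less miR-122 activity so hits act as miR-122 inhibitors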
GSIS activator = primary screen for activators of insulin secretion dependent on glucose, INS-1E cells, GLuc reporter luminescence | activation, % at 16.6 µM | 0.61% of 370,000 active | INS-1E GLuc reporter insulin secretion, 2-3 h;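 active means lowest replicate activation of at least 40%, so every replicate reaches that level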;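 further: 0% = median of neutral control wells and 100% = median of IBMX positive control wells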
CFTR F508del cor = CFTR F508del correction in bronchial cells; CFBE cells, YFP halide quenching; stimulated with forskolin plus potentiator P3; % fluorescence drop versus neutral controls; activity (quench increase), % at 7.58 µM; 0.36% of 350,000 active;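 active means mean added fluorescence quench of at least 8% versus neutral control, with both replicates also reaching 8%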;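 further: cells transiently co-express mutant CFTR-F508del with the halide-sensitive YFP; corrector assay measuring rescue of mutant channel to the surface after 24 h compound exposure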
Env fusion inh = HIV envelope-mediated fusion inhibition | HeLa-JRFL Env/CEM21 cell fusion, luciferase | inhibition, % at 12.3 µM | 1.1% of 360,000 active | AID 651610;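 active means mean replicate inhibition score of at least 50 and every replicate individually at or above 50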;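 further: 0% = plate neutral controls and 100% = maraviroc near 300 nM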
Cneo AK release = Cryptococcus neoformans lysis via adenylate kinase release. C. neoformans lysis, adenylate kinase release luminescence, 4 h; normalised: neutral wells 0, clomiphene wells 100. lysis activity, % at 15 µM. 0.2% of 360,000 active. AID 651654;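 active means mean lysis activity across replicates of at least 80%, whatever share of replicates individually reach that level; inactive means mean lysis activity below 80%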
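Schedule: static 4 h at 37 °C with compound, 1 h detection; system: C. neoformans cells; benchmarks: Clomiphene as positive control; buffer or medium: fresh YPD medium; measure: luminescence rise reflecting yeast cell lysis; measured by: luminescent adenylate kinase detection reagent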
rRNA inh HTS = inhibits bacterial ribosomal RNA function over humanized ribosomes | E. coli WT GFP vs humanized-ribosome RFP mutants, fluorescence, 24 h; hits give low values; DMSO median 0, no signal -100 | GFP signal change (wild-type ribosome), % (concentration not given with the values) | 1.6% of 350,000 active;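 active means significant combined selectivity score with lowered wild-type GFP, culture density cut under 30%, mutant RFP and density less affected; inactive means any of these conditions unmet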
* marks the source's active call; other numbers are inactive results; [ ] = another dose, or the depositor's remark. A selection: hits, their analogues and other compounds. The true share with any hit is near 3.1%.

COCC(=O)Nc1ccc2c(c1)OC[C@@H](C)N(CC1CCCCC1)C[C@@H](C)[C@H](OC)CN(C)C2=O was read as GSIS activator 11 and rRNA inh HTS 0.
Cc1cc(C)c(O)c(-c2cc(C(=O)Nc3cccnc3)[nH]n2)c1 was read as GSIS activator -18, CFTR F508del cor -2, Env fusion inh -46 and rRNA inh HTS -33*.
`CCCCCCCCCCCCCCCC[n+]1cccc2ccccc21` gave GSIS activator 159*, Env fusion inh 74* and rRNA inh HTS -32.
For O=C(Nc1ccc(Cl)c(Cl)c1)N[C@H]1CC[C@@H](CCn2cc(C3CCCC3)nn2)O[C@@H]1CO the results were GSIS activator -4, CFTR F508del cor -1 and rRNA inh HTS -59.
COc1ccc(NC(=O)c2ccc(NC(=O)c3cccs3)cc2)cc1 was read as miR122 inh 4, GSIS activator 8, CFTR F508del cor -2, Env fusion inh 8, Cneo AK release 1 and rRNA inh HTS 2.
C=CCn1c(SCC(=O)NCc2ccco2)nc2sc3c(c2c1=O)CCC3 was read as miR122 inh 1, Env fusion inh 65* and Cneo AK release -2.
For O=C(C[C@@H]1C[C@@H]2c3cc(NC(=O)C4CCOCC4)ccc3O[C@@H]2[C@H](CO)O1)NCc1ccccc1F the results were miR122 inh -2[16.7 µM], GSIS activator 8, CFTR F508del cor -2, Env fusion inh 71*[16.7 µM], Cneo AK release 2 and rRNA inh HTS 4.
C[C@H](CO)N1C[C@H](C)[C@H](CN(C)Cc2ccc(C(=O)Nc3ccccc3N)cc2)Oc2ccc(NS(=O)(=O)c3cn(C)cn3)cc2C1=O was read as miR122 inh -5[16.7 µM], GSIS activator 11, CFTR F508del cor -2, Cneo AK release 1 and rRNA inh HTS 3.
Screening O=C1c2ccccc2C(c2nnnn2Cc2ccccc2)N1Cc1cccs1 (centres undefined) returned GSIS activator 10, CFTR F508del cor -2, Env fusion inh 8 and rRNA inh HTS -26*.
`CN(C)C(=O)c1cccc(-c2ccc3c(c2)[C@@H]2[C@@H](CCN2C(=O)c2ccccc2F)[C@@H](CO)N3)c1` gave miR122 inh -2[16.7 µM], GSIS activator 4, CFTR F508del cor 0, Cneo AK release 11 and rRNA inh HTS -8.
`CCc1cccc(NC(=O)CN(c2ccc(C)cc2)S(=O)(=O)c2c(C)noc2C)c1` gave GSIS activator -15, CFTR F508del cor -2, Env fusion inh 9, Cneo AK release -9 and rRNA inh HTS -31*.
`CCOc1cc(-c2c(C#N)c(=O)[nH]c3c2c(C)nn3-c2ccc(F)cc2)ccc1O` gave miR122 inh 1, Env fusion inh 57* and Cneo AK release 0.
`C[C@H]1CN([C@@H](C)CO)C(=O)c2cc(NC(=O)Nc3cccc4ccccc34)ccc2O[C@@H]1CN(C)S(=O)(=O)c1ccc(Cl)cc1` gave miR122 inh -17[16.7 µM], GSIS activator -2, CFTR F508del cor 0, Cneo AK release 12 and rRNA inh HTS 1.
`Cc1ccccc1[C@H](NC1c2ccccc2C=Cc2ccccc21)P(=O)(c1ccccc1)c1ccccc1` gave GSIS activator 10, CFTR F508del cor 0, Env fusion inh 86* and rRNA inh HTS 14.
`Fc1ccccc1-c1nc(NCCCN2CCOCC2)c2ccccc2n1` gave GSIS activator 6, CFTR F508del cor 1, Env fusion inh 4 and rRNA inh HTS -1.
Cc1noc(C)c1S(=O)(=O)Nc1ccc2c(c1)C(=O)N([C@@H](C)CO)C[C@@H](C)[C@@H](CN(C)Cc1ccncc1)OCCCC[C@H](C)O2 was read as miR122 inh -2[16.7 µM], GSIS activator -10, CFTR F508del cor 1, Env fusion inh 1[16.7 µM], Cneo AK release -1 and rRNA inh HTS 0.
Screening CCc1ccc(NC(=S)Nc2ccc3cn[nH]c3c2)cc1 returned GSIS activator -5, CFTR F508del cor -2 and rRNA inh HTS -21*.
Screening CCOC(=O)[C@]12CCCC=C1N(CCC1=CCCCC1)C(=O)[C@H](CC(=O)NCc1ccc(OC)c(OC)c1)C2 returned GSIS activator -33, CFTR F508del cor 1 and Env fusion inh 71*.
